# Compound activity: PubChem BioAssay, several laboratories
# Lipid droplet: inhibitors of hepatocyte lipid droplet formation, primary screen, imaging, high-throughput imaging, BODIPY stain | inhibition, % at 6.5 µM | AML12 mouse hepatocytes, oleate lipid droplets | actives 0.4% (n = 240,000) | AID 1656, 2009;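 active = lipid droplet intensity inhibited by at least 50%, with more than 500 cells counted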
#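 Test system: AML12 mouse liver cells; schedule: overnight exposure; technique: high-content imaging of BODIPY-stained droplets and DAPI nuclei; read-out: % inhibition of corrected integrated BODIPY droplet signal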
# V-ATPase pHluor: regulators of yeast V-ATPase proton pumping, primary screen, pHLuorin cytosolic pH fluorescence; S. cerevisiae; response, % at 10 µM; actives 0.37% (n = 350,000); AID 504577, 2011; in the data active = response mostly above about 7.3%, no sharp cut-off; inactive = mostly below about 5.4%; note: actives read high
# ADAM17 inh: ADAM17 inhibitors, primary screen, biochemical, QFRET. inhibition, % at 6.95 µM. recombinant ADAM17, EDANS/DABCYL FRET peptide cleavage. AID 720648, 2013. actives 0.83% (n = 370,000);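 active = inhibition above the mean of compounds lying between control limits plus 3 SD, set per campaign, cut at about 8.5% in these data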;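 note: 0% = DMSO-only wells as the low control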
# aDG glyco act: activators of alpha-DG glycosylation, primary screen, uHTS, Pro5-aDG cells, AlphaScreen; alpha-DG glycosylation AlphaScreen (IIH6); 0% Pro5, 100% B10-LARGE cell signal; activation, % at 10 µM; actives 0.22% (n = 360,000); AID 624168, 2012;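 active = activation of at least 8% versus controls, or a plate z-score of at least 8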;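 note: Pro5 are CHO cells carrying HIG-tagged alpha-DG that lacks glycosylation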
# ADAM10 inh: human ADAM10 inhibitors, primary screen, biochemical, QFRET, HTS; recombinant ADAM10, EDANS/DABCYL FRET peptide cleavage, 3 h; inhibition, % at 7 µM; actives 0.62% (n = 370,000); AID 720582, 2013;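 active = inhibition above a per-campaign cutoff equal to the mean of compounds falling between control-based bounds plus 3 SD, cut at about 20% in these data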;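 note: 0% = DMSO wells while the 100% control is not disclosed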
# Target sequence (O14672 214-748 limits assumed): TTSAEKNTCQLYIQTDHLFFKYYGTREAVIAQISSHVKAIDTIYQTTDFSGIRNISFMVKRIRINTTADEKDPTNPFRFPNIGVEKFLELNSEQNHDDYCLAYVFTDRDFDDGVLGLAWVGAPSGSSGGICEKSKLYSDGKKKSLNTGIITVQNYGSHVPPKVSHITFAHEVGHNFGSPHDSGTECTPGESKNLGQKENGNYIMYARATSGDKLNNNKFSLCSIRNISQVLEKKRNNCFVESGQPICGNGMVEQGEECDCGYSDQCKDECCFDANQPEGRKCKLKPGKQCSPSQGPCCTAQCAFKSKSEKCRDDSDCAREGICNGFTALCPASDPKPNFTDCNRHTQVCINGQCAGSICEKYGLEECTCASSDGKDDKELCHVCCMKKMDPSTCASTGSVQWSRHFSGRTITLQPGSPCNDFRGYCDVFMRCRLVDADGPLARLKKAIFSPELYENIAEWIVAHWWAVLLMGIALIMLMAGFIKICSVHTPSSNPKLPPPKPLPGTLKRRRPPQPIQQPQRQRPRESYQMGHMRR
# MPTP inh: mitochondrial permeability transition pore inhibitors, primary screen, biochemical, isolated mouse mitochondria, absorbance. Ca2+ swelling absorbance, 30 min. inhibition, % at 10 µM. actives 1.4% (n = 360,000). AID 602449, 2012;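 active = inhibition of 50% or more, scaled per plate between neutral and stimulator controls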;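 note: 0% = DMSO wells given calcium and 100% = 1 mM EGTA wells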
# Starred values were filed as active, the others as inactive; i = inactive; · = no result given. Only some compounds are listed: those with a hit (about 3.1% of all), similar ones and a draw of the others.
SMILES,Lipid droplet,V-ATPase pHluor,ADAM17 inh,aDG glyco act,ADAM10 inh,MPTP inh
CN(Cc1ccco1)S(=O)(=O)c1ccc(CN2C(=O)c3cccnc3C2=O)s1,-2,13*,-6,0,8,2
CCOC(=O)c1cc([N+](=O)[O-])c([N+](=O)[O-])cc1NC(C)=O,23,15*,3,0,0,1
CC12C=CC3(CN(Cc4ccccc4)C(=O)C3C1C(=O)NCc1ccco1)O2 (stereo unspecified),·,17*,-4,0,-7,1
COc1ccccc1CNC(=O)c1ccc2nc3[nH]c4ccccc4c3nc2c1,73*,4,-7,0,-14,2
Cc1ccc(S(=O)(=O)N2CCOCC2)cc1C(=O)Nc1ccc(C(N)=O)cc1,12,16*,-4,0,-4,0
Cc1cc(=O)[nH]c(N2CCN(C(c3ccccc3)c3ccccc3)CC2)n1,0,19*,-1,0,3,2
Cn1c(SC2CCCC2)nnc1-c1ccco1,·,·,2,·,-8,·
O=C(NCCc1ccccc1)OCc1cn(-c2ccc(F)cc2)nn1,·,·,-8,·,-8,·
O=S(=O)(c1cccc(C(F)(F)F)c1)N1CCC(O)(c2cccnc2)CC1,·,-5,0,0,7,0
O=c1c2ccccc2n(Cc2ccco2)n1[C@@H](Cc1ccccc1)Cn1cc(C2CCCC2)nn1,·,·,-89,·,-356,·
CCCCCCOC(=O)c1ccc(N)cc1,0,7,0,0,6,0
CCOc1ccccc1OCCN1CCC(Cc2ccccc2)CC1,-15,-5,-2,0,5,0
CCN(CC)C1=CC2=CC(=C(C#N)C#N)CCC2CC1 (stereo unspecified),-7,219*,-1,0,-17,2
CCOC(=O)c1c(C)[nH]c(C)c1S(=O)(=O)N1CCCCC1,-8,1,-2,0,-7,-1
C[C@H]1CCCN1c1ccc2c(c1)O[C@@H]1CCN(C1)S2(=O)=O,·,·,-7,·,-8,·
COC(=O)[C@H]1C[C@]2(C(C=C(C)C)S(=O)(=O)c3ccccc3)c3ccccc3N[C@H]2N1 (stereo partly specified),·,·,-5,·,2,·
CCCCC[n+]1ccn(C2=C([O-])c3ccccc3C(=O)/C2=N\S(=O)(=O)c2ccc(Cl)cc2)c1,6,-2,-2,4.9*,-11,4
C#CCN(C[C@@H]1[C@@H](OC(=O)Nc2cccs2)[C@@H](OC(=O)Nc2cccs2)Cn2c(=O)ccc(=O)n21)S(=O)(=O)c1ccc(C)cc1,·,0,10*,0,18,0
N#CC1(Nc2ccc(-c3ccc(NC4(C#N)CCCC4)cc3)cc2)CCCC1,·,-2,19*,0,22*,0
Cc1n[nH]c(C)c1S(=O)(=O)NCCc1ccccc1F,·,·,-3,·,-3,·
CC(C)(C)c1ccc(S(=O)(=O)N2CCC(C(=O)NCc3cccs3)CC2)cc1,·,·,-5,·,-5,·
O=C(NCc1cccc(OC(F)(F)F)c1)c1cccc2c1C(=O)c1ccc(-c3ccc(F)cc3OCc3ccccc3)cc1S2(=O)=O,·,0,-2,0,-10,1
CCN(C(=O)COc1ccccc1)c1nnc(-c2cccnc2)s1,0,26*,-8,0,-20,1
CCCCN(C)C1=CC2=CC(=C(C#N)C#N)CCC2CC1 (stereo unspecified),-25,291*,-8,0,-24,9
O=C(NCc1ccc2c(c1)OCO2)c1c(O)c2cccc3c2n(c1=O)CCC3,·,30*,-5,0,-1,18
SMILES,Lipid droplet,V-ATPase pHluor,ADAM17 inh,aDG glyco act,ADAM10 inh,MPTP inh
COc1ccc(C)cc1NC(=O)C(Sc1nnc(Nc2cc(C)ccc2OC)s1)c1ccccc1 (stereo unspecified),73*,3,7,0,7,1
O=S(=O)(Nc1ccc(O)c2ccccc12)c1cccs1,-20,4,-11,2.7*,-20,0
CC1CCc2sc(NC(=S)NC(=O)c3ccccc3)c(C#N)c2C1 (stereo unspecified),12,3,0,0,-2,18
COc1ccc(CCC(C)NC2C3CC4CC(C3)CC2C4)cc1 (stereo unspecified),·,16*,4,0,3,1
CC(C)(C)OC(=O)NCc1ccc(CNC(=O)c2nc[nH]c2C(=O)NCc2ccc(CNC(=O)OC(C)(C)C)cc2)cc1,·,3,12*,1,11,1
CCCCOC(=O)c1ccc(NC(=O)/C=C/c2cccs2)cc1,65*,-1,8,2,14,5
CCC(C)[C@H](NC(=O)C1COC(O)([C@H](Cc2ccccc2)NC(=O)[C@@H](NC(=O)OCc2ccccc2)C(C)C)CN1C)C(=O)N[C@H](C(=O)OC)C(C)C (stereo partly specified),·,·,-4,·,-8,·
O=C(Cn1nnc(-c2ccncc2)n1)Nc1ccc(F)cc1F,·,·,-6,·,-5,·
CC(=O)CC[C@@H]1CC[C@]2(CCCN(C(=O)c3ccc4ccccc4n3)C2)O1,·,·,0,·,-4,·
O=C(c1cc2cc(F)ccc2[nH]1)N1CCN(Cc2ccc3c(c2)OCO3)CC1,-38,14*,8,0,6,0
Cc1ccc(NC(=O)COC(=O)/C=C/c2cccs2)cc1,-2,0,4,0,0,-1
CCOc1ccc(-n2c(SCC(=O)Nc3ccc4c(c3)c3ccccc3n4CC)nnc2-c2cccnc2)cc1,·,·,2,·,15,·
COc1ccc(O)c(/C=N/Nc2nc(Nc3ccccc3)nc(-n3nc(C)cc3C)n2)c1,0,-2,11*,-1,14,-2
Cc1cccc(C2C3=C(Nc4[nH]n(-c5ccccc5)c(=O)c42)c2ccccc2C3=O)c1 (stereo unspecified),35,4,9.8*,0,16,41
Cc1ccc(S(=O)(=O)N2CCCCC2)cc1NC(=O)COC(=O)c1ccc2c(c1)OCO2,-2,18*,6,0,-8,-1
CC1(C)CC2CC(C)(CN2S(=O)(=O)c2ccc(C(=O)Nc3cccc(S(=O)(=O)N4CCOCC4)c3)cc2)C1 (stereo unspecified),8,1,20*,3,26*,17
O=S(=O)(c1ccccc1)N1CCN=C1SCc1ccc(Cl)c(Cl)c1,-6,37*,5,1,13,4
COc1cccc(C(C)(O)c2nc(-c3ccccc3)cs2)c1 (stereo unspecified),·,·,0,0,4,3
